# Source: PubChem BioAssay
# MEX-5 binding: C. elegans MEX-5 TCR-2 RNA binding activity; activity score (negative = inhibition of binding), % at 10 µM; MEX-5/FITC-TCR2 RNA binding, fluorescence polarization; active compounds read low; 300,000 tested, 0.38% active;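 active = inhibition past about -25% in most replicates, and total fluorescence under double the plate's negative control median, limit read from the data; inconclusive = replicates evenly split on the limit, or fluorescence at least double controls; inactive = too little inhibition in most replicates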;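 note: 0% = DMSO and -100% = 5 µM competing unlabeled TCR2 RNA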
# proKLK7 act: proKLK7 (human) activation, primary screen; P49862; purified proKLK7, EDANS-DABCYL substrate fluorescence; 100% is mature enzyme control, 0% vehicle; AID 652039; 370,000 tested, 0.9% active; activation, % at 7 µM;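 active = activation above the mean of all tested compounds plus 3 SD, computed per campaign excluding outliers beyond control limits, cut at about 13% in these data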
# RanGTP-Impb inh: disruptors of Ran-importin-beta complex formation – biochemical, FRET, CFP-Ran, YFP-importin-beta, homogeneous, primary screen. inhibition, % (concentration not given with the values). cell-free CFP-Ran/YFP-importin-beta FRET ratio. AID 2216. 300,000 tested, 1.1% active;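 active = more than half of the replicate wells show a fall in the fluorescence ratio signal beyond about 16%, limit read from the data, passing the limit was not always enough; inconclusive = exactly half of the replicate wells pass the set limit; inactive = fewer than half of replicates pass the limit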;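 note: 0% = DMSO wells and 100% = Ran loaded with GDP instead of GTP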
# Runt-SMMHC FRET: Runt domain-CBFb-SMMHC interaction inhibition; AID 1434; Q01196+Q13951; 220,000 tested, 0.74% active; inhibition, % at 20 µM; Cerulean-Runt/Venus-CBFb-SMMHC FRET ratio 530/480, 1 h;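 active = mean inhibition across duplicate retests at 20 µM reaching about 50%, limit read from the data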;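 note: 0% = DMSO wells and 100% = wells with excess untagged CBFb-SMMHC; inhibitors lower the FRET ratio by blocking Runt binding to CBFb-SMMHC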
# Target sequence (Q01196 whole entry, looked up, the tested form may be a part): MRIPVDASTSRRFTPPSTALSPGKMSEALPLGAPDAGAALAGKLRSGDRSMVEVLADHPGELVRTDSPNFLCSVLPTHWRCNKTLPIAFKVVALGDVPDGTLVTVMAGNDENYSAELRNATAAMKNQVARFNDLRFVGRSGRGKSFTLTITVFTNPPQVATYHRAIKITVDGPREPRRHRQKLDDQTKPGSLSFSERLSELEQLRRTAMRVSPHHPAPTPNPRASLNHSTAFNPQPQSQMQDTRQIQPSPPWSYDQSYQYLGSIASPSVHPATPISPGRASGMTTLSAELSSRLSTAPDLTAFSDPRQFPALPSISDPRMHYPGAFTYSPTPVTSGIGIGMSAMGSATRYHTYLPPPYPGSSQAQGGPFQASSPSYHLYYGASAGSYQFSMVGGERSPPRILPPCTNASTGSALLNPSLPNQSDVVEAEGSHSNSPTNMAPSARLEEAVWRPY
# Target sequence (Q13951 whole entry, looked up, the tested form may be a part): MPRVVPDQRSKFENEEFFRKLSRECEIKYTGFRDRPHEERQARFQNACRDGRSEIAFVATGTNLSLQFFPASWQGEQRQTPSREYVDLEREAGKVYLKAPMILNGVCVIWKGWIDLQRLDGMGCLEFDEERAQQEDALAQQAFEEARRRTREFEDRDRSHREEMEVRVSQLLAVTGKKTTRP
# Runt-CBFb FRET: inhibitors of human RUNX1 Runt domain binding to CBFb. Q01196+Q13951. Cerulean-Runt/Venus-CBFb FRET ratio 530/480, 1 h. inhibition, % at 20 µM. 220,000 tested, 0.46% active. AID 1496;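 active = inhibition over about 50% at 20 µM in the single-dose screen, limit read from the data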;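 note: 0% = DMSO wells and 100% = excess unlabeled CBFb competitor control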
#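 test system = Cerulean-tagged RUNX1 Runt domain (FRET donor) fusion protein | reagent = Venus-CBFb binding partner, 100 nM | incubation = protein complex preformed 1 h, compound exposure 1 h, room temperature, dark | detection = FRET fluorescence | read-out basis = loss of energy transfer signal | controls = 5 µM unlabeled CBFb as full-inhibition high control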
# * hit, by the source's call; ? = inconclusive; / = no result given. Most compounds without a hit are left out; they make up all but 2.1% or so of the library.
SMILES,MEX-5 binding,proKLK7 act,RanGTP-Impb inh,Runt-SMMHC FRET,Runt-CBFb FRET
CCCCNC(=S)N=Nc1c(O)[nH]c2ccccc12,-1.0,0.6,0.3,-2.1,-5.4
Cc1cc(C)cc(C(=O)NCC(=O)OCC(=O)NC2CCCc3ccccc32)c1 (configuration not stated),/,-0.3,/,/,/
COc1ccc(-c2ccc(-c3noc(-c4ccccc4OC)n3)c(OC)n2)cc1,-5.3,-45.1,34.5*,43.8,13.5
O=C(CSc1nc(=O)n(CCCN2CCOCC2)c2c1CCCC2)Nc1ccc(Cl)cc1,1.1,-0.1,-1.3,/,/
CCNC(=O)/C(C#N)=C/c1c(N2CCOCC2)nc2ccccn2c1=O,0.1,4.7,9.0,81.1*,62.7*
Cc1coc2c(C)c3oc(=O)c(CC(=O)N[C@@H](CC(C)C)C(=O)O)c(C)c3cc12,-1.2,8.6,3.7,/,/
CC(=O)Oc1ccccc1Cn1c(C)c(C(=O)NCc2cccc(Cl)c2)sc1=O,/,0.4,/,/,/
C[C@H](O)[C@@H]1CN2CCc3c([nH]c4ccccc34)[C@@H]2C[C@@H]1N(C)C(=O)Nc1cc(Cl)cc(Cl)c1,/,4.3,/,/,/
Cc1ccc2nc3c(cc(C(=O)NC4CCCC4)c(=N)n3C3CCCCC3)c(=O)n2c1,-15.2,-3.8,182.3*,/,/
CC1CC=C2C(C#N)=C(N)C(C#N)(C#N)C(c3cccs3)C2C1 (configuration not stated),-30.7*,/,-37.9,-64.9,-15.3
CCCCCCNC(=O)C(C#N)c1nc2ccccc2nc1N1CCCC1 (configuration not stated),?,-5.1,24.5*,-100.5,-5.3
O=C(CCC(=O)N1CCN(c2ccccn2)CC1)c1ccc(Cl)s1,/,-0.7,/,/,/
Cc1ccc(NC(=O)CCCC2CCCCC2)c(O)c1,0.3,-0.3,-2.5,/,/
CC(OC(=O)C1=COCCO1)C(=O)NC1CCCC(C)C1C (configuration not stated),/,0.1,/,/,/
CC1C2C(C)N(C)C(=O)N(C)C2N(C)C(=O)N1C (configuration not stated),-39.7*,-0.6,8.5,-1.7,1.1
O=c1c(-c2ccc([N+](=O)[O-])cc2)coc2c(O)c(O)ccc12,-9.5,5.6,3.3,1.9,6.5
CC(C)N1CC=C2C(C#N)=C(N)C(C#N)(C#N)[C@H](c3ccoc3)[C@H]2C1,?,/,55.4*,60.4*,49.1
CC(=O)c1ccc(OCc2nnn(CC(=O)NS(=O)(=O)Cc3ccccc3)c2-c2ccccc2)cc1,/,0.3,/,/,/
CCN(CC)C(=O)CSc1nnc2nnc3cc(OC)ccc3n12,-77.0*,1.8,-44.2,-129.3,-136.8
CC1(C2CC2)NC(=O)N(CC(=O)N2CCN(c3cccc(C(F)(F)F)c3)CC2)C1=O (configuration not stated),/,0.5,/,/,/
CC(C)COC(=O)/C(C#N)=C/c1c[nH]c2ccccc12,1.3,-17.6,2.3,50.8*,24.2
C=CCC1(CC=C)CCCN1C(=O)C1CCC(=O)N(Cc2ccc(Cl)cc2)C1 (configuration not stated),/,0.7,/,/,/
CC(=O)NN1C(=O)/C(=C2/Sc3ccccc3N2C)SC1=S,-13.4,0.9,0.9,/,/
Cc1cc(N2C(=O)C(O)=C(C(=O)c3cc4ccccc4o3)C2c2ccc(Br)cc2)no1 (configuration not stated),0.5,0.9,46.9*,/,/
C[C@H](O)[C@@H]1CN2CCc3c([nH]c4ccccc34)[C@@H]2C[C@@H]1N(C)C(=O)Nc1ccccc1,/,2.7,/,/,/
SMILES,MEX-5 binding,proKLK7 act,RanGTP-Impb inh,Runt-SMMHC FRET,Runt-CBFb FRET
O=C(/C=C/c1cccc(F)c1)N1CCN(c2ccccn2)CC1,1.7,0.2,7.3,0.0,1.0
COc1ccc(CCn2c(=N)c(C(=O)NCc3ccco3)cc3c(=O)n4ccccc4nc32)cc1,-4.2,-5.0,21.9*,0.7,87.4*
CC(=O)N(c1ccccc1C)C1CCCC1,-1.6,0.6,3.4,0.7,-1.0
CC(=O)N1CCN(c2nc3cc4c(cc3nc2NS(=O)(=O)c2ccccc2)OCCO4)CC1,1.5,2.8,43.5*,43.6,92.5*
CCn1c(C)c(C(C)=O)c(N2CCN(c3ccccc3)CC2)nc1=S,-23.8,-1.5,19.5*,10.6,-61.6
CCOC(=O)Cn1cc(CN2CCS(=O)(=O)N(Cc3ccc(OC)cc3)C(C(=O)OC)C2)nn1 (configuration not stated),/,0.0,/,/,/
Cc1cccc2cc(C#N)c(NCCNC(=O)NC3CCCCC3)nc12,-0.6,0.2,2.6,75.1*,54.9*
COc1ccc(-c2ccc(-c3noc(-c4ccccc4C)n3)c(OC)n2)cc1,1.1,-6.8,22.6*,10.8,5.4
CN1C(=O)[C@H]2[C@@H](c3ccc(C(F)(F)F)cc3)N[C@]3(CCCN(Cc4cccn4C)C3=O)[C@H]2C1=O,/,0.7,/,/,/
O=C(O)CC1NC(=O)N(c2ccccc2)C1=O (configuration not stated),0.5,0.5,45.4*,-5.7,-2.6
Cc1nn(C)c(C)c1CN(C)C(=O)C1(C)CC1(Br)Br (configuration not stated),-2.1,0.0,-2.4,6.1,-1.3
CC(=O)c1ccc(N2CCN(C(=O)CCS(=O)(=O)c3ccc4c(c3)CCN4C(C)=O)CC2)cc1,-2.2,0.3,0.5,/,/
CNC(=O)c1cc2c(=O)n3cc(C)ccc3nc2n(C(C)C)c1=N,-9.3,8.9,180.7*,41.0,11.1
CC1(C)CC(NC(=O)c2cccc([N+](=O)[O-])c2)CC(C)(C)N1,-1.9,-0.1,-1.5,/,/
COc1cc(C2NC(=O)NC(C)=C2C(C)=O)cc(OC)c1OC (configuration not stated),1.4,-0.3,-1.0,-0.7,4.1
Cc1cc(Oc2nc3ccccn3c(=O)c2/C=C(\C#N)C(=O)NC2CCS(=O)(=O)C2)ccc1Cl (configuration not stated),-2.3,3.8,58.6*,/,/
Cc1ccccc1CC(=O)Nc1ccc2c(C)cc(=O)oc2c1,-3.3,1.8,2.9,/,/
CCN1CCN(c2nc3ccccn3c(=O)c2C=O)CC1,-7.8,4.7,110.4*,/,/
Cc1nc(N=Nc2ccc(O)cc2)n[nH]1,-28.9*,0.0,-5.5,-5.6,-3.9
O=C(/C=C/Nc1ccc(F)c(Cl)c1)c1ccccc1,-3.7,0.5,7.7,/,/
CCCC(=O)N1CCCC1(C)C(=O)NCCc1ccccn1 (configuration not stated),/,0.1,/,/,/
CN1CCc2c(sc(NC(=O)c3ccc(C(=O)c4ccccc4)cc3)c2C(N)=O)C1,-22.8,4.9,1.9,/,/
CCCCCCN1CCN(C2CN(CCCC)S(=O)(=O)C2)CC1 (configuration not stated),/,0.1,/,/,/
CCCCNc1nc2c(-c3ccccc3)nnn2c2ccccc12,-1.1,-1.0,4.5,-28.4,0.5
COCCCNC(=O)c1ccc2c3c(onc13)-c1ccccc1C2=O,-78.9*,/,-55.9,-404.0,-4.3
